We go through one molecule from paper PMC11041979 (International Journal of Nanomedicine, 2024).

A short description of one series: Water solubility assay. Type of series: physicochemical. The essentials:
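Saturated aqueous test-compound solutions were sonicated, centrifuged and diluted 10–500-fold. Carbon dots (3 mg/mL stock) were diluted to 10 levels, 1500–3.12 μg/mL. Samples were centrifuged at 10000 rpm for 10 min and filtered through 0.22 µm. HPLC used a C18 column at 30°C with 0.4% acetic acid water–acetonitrile 85:15 at 1.0 mL/min and detection at 318 nm. Calibration followed Chinese Pharmacopoeia methods.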

Series [1] can be described thus: Pharmacokinetics of MA in rats after oral gavage. Type of series: in vivo, Sprague-Dawley rats. In a few lines: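 Male Sprague-Dawley rats (200 ± 20 g), acclimatised 1 week, fasted 12 h with free water. Test compound given by gavage at 20 mg/kg (2 mg/mL) as an aqueous suspension or as a saturated suspension in carbon-dot solution (stirred 20 min). Orbital blood drawn 5–1440 min into heparin. Plasma protein-precipitated with acetonitrile:acetic acid 9:1, isomangiferin internal standard, UHPLC-MS/MS. Mean ± SD.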

The conditions of series [2]: literature value; cited from earlier work.
The mark [3] stands for this setting: Sprague-Dawley, rat, plasma, po, 20 mg/kg.

Molecules are shown by their SMILES. ≈ marks a conversion by molar mass, not a printed value.

For orientation: solubility means the dissolved amount per volume that the medium holds. One may read the AUC(0-t) as exposure summed from dosing to a finite time, without extrapolation to infinity. A higher AUC(0-t) goes with high exposure. The Cmax is the maximum level reached in the sampled fluid or tissue. For orientation: Tmax means the time from dosing to the highest level. The term half-life denotes how long it takes for the measured level to halve. Read a high half-life as slow loss. Regarding `O=c1c2cc(O)c(O)cc2oc2cc(O)c([C@@H]3O[C@H](CO)[C@@H](O)[C@H](O)[C@H]3O)c(O)c12` [MA, Mangiferin], the “solubility of MA in water with MC-CDs” value in the series “Water solubility assay” (aqueous MC-CDs solution, MC-CDs concentration exceeding 100 μg/mL) is reported as “increases significantly”. Moreover, the solubility in “Water solubility assay” (water, thermodynamic from solid) was found to be 115 µg/mL (≈ 273 µM). The maximum concentration in series [1] (MA, oral, preliminary rat pharmacokinetics) was found to be 200 ng. Further, in series [1] (setting [3]), the AUC(0-t) is 1.52 ± 2.64 ng·h/mL, the highest level (Cmax) was 0.201 ± 0.0314 ng/mL, the Tmax came to 4 ± 1.42 h and the half-life was 3.27 ± 2.18 h. For the same molecule, the “Tmax after oral administration” value in series [2] was “about 267.49 ± 108.29 min”.
